Experimental findings from ChEMBL document CHEMBL3576865, “Structure-activity relationships of lysophosphatidylserine analogs as agonists of G-protein-coupled receptors GPR34, P2Y10, and GPR174” (J Med Chem, 2015) are described below.

The structures appear in SMILES notation. Activity calls are given as the source filed them. No cut-off for these calls is given here.

The target of the test is Putative P2Y purinoceptor 10 (Mus musculus) (UniProt Q8BFU7). The test can be described thus: Agonist activity at mouse P2Y10 receptor expressed in McA-RH7777 cells assessed as actin stress fiber formation at 1 uM after 30 mins by confocal microscopy. In kind it is cell-based. Put shortly: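 McA-RH7777 cells stably expressing mouse P2Y10, or mock retrovirus-infected, were grown on collagen I and serum-starved 1 h. They were stimulated with 1 μM compound in serum-free DMEM containing 0.01% fatty-acid-free BSA. […] F-actin fibers were imaged by confocal microscopy.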
Chain of Putative P2Y purinoceptor 10 (Mus musculus) (Q8BFU7 whole entry): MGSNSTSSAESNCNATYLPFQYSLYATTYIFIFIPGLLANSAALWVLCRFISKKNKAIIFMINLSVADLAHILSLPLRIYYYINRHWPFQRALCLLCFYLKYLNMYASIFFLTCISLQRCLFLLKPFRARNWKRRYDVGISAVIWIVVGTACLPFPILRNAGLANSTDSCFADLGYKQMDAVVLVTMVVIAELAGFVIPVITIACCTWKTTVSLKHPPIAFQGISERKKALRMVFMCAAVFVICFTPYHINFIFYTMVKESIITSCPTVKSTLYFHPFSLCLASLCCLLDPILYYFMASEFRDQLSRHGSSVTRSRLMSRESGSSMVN
In the case of `CCCCCCCC/C=C\CCCCCCCC(=O)OC[C@@H](O)COP(=O)(O)OC[C@H](N)C(=O)O`, the result was Active.

As to `CCCCCCCCCCCOc1ccccc1CCC(=O)OCCCOP(=O)(O)OC[C@H](N)C(=O)O`, the outcome was Active.

In the case of `CCCCCCCCCCCOc1cccc(CCC(=O)NC[C@@H](O)COP(=O)(O)O[C@@H](C)[C@H](N)C(=O)O)c1`, the result was inactive.

In the case of `CCCCCCCCCCCOc1ccccc1CCC(=O)OCC(F)(F)COP(=O)(O)OC[C@H](N)C(=O)O`, the outcome was Active.
